# Source: ChEMBL document CHEMBL1275592, “AmpN-AmpG operon is essential for expression of L1 and L2 beta-lactamases in Stenotrophomonas maltophilia” (2010)
# How the values were obtained:
# Format in all cases: functional
# [1] = tested on: Stenotrophomonas maltophilia; experiment: Antimicrobial activity against Stenotrophomonas maltophilia KJN2 harboring pRK-NG plasmid and ampN with xylE-Gmomega cassette insertion by Etest
# Summary of the method: (§1)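 Imipenem and meropenem MICs were read from Etest strips, following the manufacturer's instructions.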
# [2] = tested on: Stenotrophomonas maltophilia; experiment: Antimicrobial activity against ampN deficient Stenotrophomonas maltophilia KJ by Etest; summary of the method: as §1
# [3] = tested on: Stenotrophomonas maltophilia; experiment: Antimicrobial activity against Stenotrophomonas maltophilia KJN2 harboring pRK415 plasmid and ampN with xylE-Gmomega cassette insertion by Etest; summary of the method: as §1
# [4] = tested on: Stenotrophomonas maltophilia; experiment: Antimicrobial activity against Stenotrophomonas maltophilia KJN2 harboring ampN with xylE-Gmomega cassette insertion by Etest; summary of the method: as §1
# [5] = tested on: Stenotrophomonas maltophilia; experiment: Antimicrobial activity against Stenotrophomonas maltophilia KJG harboring ampG with xylE-Gmomega cassette insertion by Etest; summary of the method: as §1
# [6] = tested on: Stenotrophomonas maltophilia; experiment: Antimicrobial activity against Stenotrophomonas maltophilia KJN2 harboring pRK-EcG plasmid and ampN with xylE-Gmomega cassette insertion by Etest; summary of the method: as §1
# [7] = tested on: Stenotrophomonas maltophilia; experiment: Antimicrobial activity against Stenotrophomonas maltophilia KJN2 harboring pRK-G plasmid and ampN with xylE-Gmomega cassette insertion by Etest; summary of the method: as §1
# [8] = tested on: Stenotrophomonas maltophilia; experiment: Antimicrobial activity against Stenotrophomonas maltophilia KJ by Etest; summary of the method: as §1
# [9] = tested on: Stenotrophomonas maltophilia; experiment: Antimicrobial activity against ampN deficient Stenotrophomonas maltophilia KJ harboring ampG with xylE-Gmomega cassette insertion by Etest; summary of the method: as §1
# [10] = tested on: Stenotrophomonas maltophilia; experiment: Antimicrobial activity against Stenotrophomonas maltophilia KJN1 harboring ampN with xylE-Gmomega cassette insertion by Etest; summary of the method: as §1
smiles,measurement,setting,value
C[C@@H](O)[C@H]1C(=O)N2C(C(=O)O)=C(S[C@@H]3CN[C@H](C(=O)N(C)C)C3)[C@H](C)[C@H]12 [MEROPENEM],MIC,[1],> 32 µg/mL
same,MIC,[2],0.38 µg/mL
same,MIC,[3],0.5 µg/mL
same,MIC,[4],0.38 µg/mL
same,MIC,[5],0.38 µg/mL
same,MIC,[6],> 32 µg/mL
same,MIC,[7],0.75 µg/mL
same,MIC,[8],> 32 µg/mL
same,MIC,[9],0.38 µg/mL
same,MIC,[10],0.5 µg/mL
